Compounds with a hit are over-represented: about 2.5% of the library has one in this group of screens.
Efflux pump inh – inhibitors of Candida antifungal efflux pumps expressed in yeast; inhibition, % at 10 µM; S. cerevisiae Candida pump triplex, Nile Red efflux; AID 485275; hit rate 0.44% among 330,000;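 active = plate passing quality check with inhibition over a set limit, or well fluorescence over plate mean plus 4 SD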;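 also: Nile Red retained in pooled yeast measured as flow cytometry median fluorescence; 0% = buffer negative control and 100% = Enniatin B positive control; higher means more Nile Red kept so more efflux inhibition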
ABCG2 block – human ABCG2 inhibition, ABCB1 as counter-screen. IgMXP3 cells, JC-1 efflux, flow cytometry. Q9UNQ0. hit rate 0.1% among 190,000. inhibition, % at 6.6 µM;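 active = inhibition above 80%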;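 also: 0% = DMSO and 100% = nicardipine control wells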
Target sequence (Q9UNQ0 whole entry, looked up): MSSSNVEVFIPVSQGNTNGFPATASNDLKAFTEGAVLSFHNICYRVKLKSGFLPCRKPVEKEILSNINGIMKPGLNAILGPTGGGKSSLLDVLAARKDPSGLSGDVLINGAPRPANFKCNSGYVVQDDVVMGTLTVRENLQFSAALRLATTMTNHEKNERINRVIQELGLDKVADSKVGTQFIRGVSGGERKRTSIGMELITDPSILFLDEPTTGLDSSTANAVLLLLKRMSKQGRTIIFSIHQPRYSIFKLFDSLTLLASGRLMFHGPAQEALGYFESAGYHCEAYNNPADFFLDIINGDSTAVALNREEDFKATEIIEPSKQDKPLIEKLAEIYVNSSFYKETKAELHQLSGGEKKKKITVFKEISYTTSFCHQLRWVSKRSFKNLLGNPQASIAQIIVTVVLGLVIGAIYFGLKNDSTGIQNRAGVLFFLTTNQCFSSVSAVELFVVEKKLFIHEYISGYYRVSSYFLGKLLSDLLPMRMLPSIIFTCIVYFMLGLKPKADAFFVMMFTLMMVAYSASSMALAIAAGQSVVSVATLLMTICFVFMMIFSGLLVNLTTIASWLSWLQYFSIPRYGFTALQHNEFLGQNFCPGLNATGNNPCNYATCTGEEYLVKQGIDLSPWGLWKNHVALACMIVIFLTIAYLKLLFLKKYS
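test system = two drug-resistant human cell lines, ABCG2 and ABCB1 | amount = 3 million cells/mL final, two lines in 1:1 ratio | reagent = JC-1 transporter substrate | doses = one concentration, 6.6 µM final | incubation = 10 min at 25 °C | signal = flow cytometric JC-1 green MFI at 530 nm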
ABCB1 inh – human ABCB1 inhibition, ABCG2 as counter-screen; inhibition, % at 6.6 µM; P08183; AID 1326; hit rate 0.067% among 190,000; CCRF-Adr cells, JC-1 efflux, flow cytometry; in the data active = inhibition above about 40%;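 also: 0% = vehicle and 100% = reference inhibitor; higher value means more JC-1 retained so stronger ABCB1 efflux block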
MEKK2wt PB1 HTS – raises or lowers MEK5 binding to wildtype human MEKK2 PB1 domain; binding response (% of control), % at 10 µM; bead flow cytometry, Alexa488-MEK5 binding to MEKK2 WT; actives lie on both sides; hit rate 1.1% among 290,000; AID 1531; in the data active = binding response below about 67% or above about 130%
MEKK2 mut-MEK5 – signal of MEK5 binding to mutant human MEKK2 PB1 domain. bead flow cytometry, Alexa488-MEK5 binding to MEKK2 mutant. percent response, % at 10 µM. hit rate 0.35% among 290,000; in the data active = percent response above about 24%, passing the limit was not always enough
MEKK3 PB1 HTS – modulators (inhibitors or enhancers) of MEK5 binding to human MEKK3 PB1 domain. hit rate 1.4% among 290,000. binding response (% of control), % at 10 µM. AID 1529. bead-based flow cytometry, Alexa488-MEK5 binding to MEKK3; actives lie on both sides; 0 = blocked by unlabeled MEK5, 100 = vehicle. Q99759;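 active = binding response more than 3 SD above or below the average of its plate-row segment, actives on both sides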;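 also: Alexa488 bead fluorescence after subtracting the streptavidin-only scavenger bead signal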
* marks the source's active call; other numbers are inactive results; x = not tested or not shown; [ ] = another dose, or the depositor's remark.

SMILES | Efflux pump inh | ABCG2 block | ABCB1 inh | MEKK2wt PB1 HTS | MEKK2 mut-MEK5 | MEKK3 PB1 HTS
COC(=O)c1ccccc1-c1c2ccc(=N)cc-2oc2cc(N)ccc12 | 116* | x | x | x | x | x
C/C(CC(=O)N1CCN(C=O)CC1)=N\NC(=O)c1cccc([N+](=O)[O-])c1 | 0 | 0 | 0 | 15* | 5 | 108
Cc1cc(C(F)(F)F)c(C#N)c(SCC(=O)Nc2nc3ccccc3s2)n1 | 0 | 3 | 3 | 57* | 45 | 117
CCOc1cc(NC(=S)NCC2CCCO2)c(OCC)cc1NC(=O)c1ccccc1C (stereo not drawn) | 0 | 4 | 1 | 98 | -3 | 103
CCOC(=O)c1c(-c2ccccc2)oc2ccc(OCC(O)CN(C)C)cc12 (stereo not drawn) | 0 | x | x | 162* | 25* | 107
COC(=O)CCC(=O)OC1(C)C(=O)C2=CN(c3ccc(OC)cc3)C(c3ccc(OC)cc3)=CC2=C(Br)C1=O (stereo not drawn) | 0 | x | x | -6.0* | -1 | 87
COCCn1c(C)cc(C(=O)COC(=O)CNC(=O)c2ccccc2)c1C | 0 | 16 | 1 | 88 | -4 | 88
CCSc1nnc(NC(=O)Cn2cnc3c2c(=O)n(C)c(=O)n3C)s1 | 0 | 4 | 1 | 97 | 0 | 101
COc1cc(/C=N/N=C(/C(=O)c2ccccc2)c2ccccc2)cc(OC)c1O | 0 | -7 | -1 | 105 | 0 | 135*
COc1ccccc1/C=C/CN1CCCC(CO)(Cc2cccc(Cl)c2)C1 (stereo not drawn) | 0 | 8 | 8 | 190* | 60* | 111
O=C(CN1CCN(Cc2ccc3c(c2)OCO3)CC1)N1CCc2[nH]c3ccccc3c2C1 | x | 36 | 2 | 123 | 15 | 101
O=c1[nH][nH]c2c(N=Cc3ccccc3O)ccc(F)c12 | x | x | x | 58*[inhibitor] | -14 | 57*[inhibitor]
COc1ccc(-n2c(COc3cccc4ccccc34)nnc2SC(C)C(=O)O)cc1 (stereo not drawn) | 0 | 1 | 1 | 104 | 0 | 103
CCOC(=O)CCC(NC(=O)CCCCCCCCC(=O)NC(CCC(=O)OCC)C(=O)OCC)C(=O)OCC (stereo not drawn) | 0 | -7 | -1 | 110 | 1 | 107
CN(C)CCCN(C(=O)c1ccc(S(=O)(=O)N2CCc3ccccc3C2)cc1)c1nc2ccc(F)cc2s1 | 0 | x | x | 252* | 71* | 116
CCN(CC)Cc1cc2[nH]c3c4ccc(Cl)cc4ncc3c2cc1OC | x | x | x | 163* | 38* | 96
COc1cccc(/C=C2/Sc3ccc(C(=O)NCCCN4CCCC4)cc3NC2=O)c1 | 0 | x | x | 167* | 21 | 109
Cn1nc(C(=O)OCC(=O)Nc2ccccc2[N+](=O)[O-])c2ccccc2c1=O | 1 | x | x | x | x | x
COc1ccc(C(CNC(=O)c2ccc(S(=O)(=O)Nc3ccc(F)cc3)cc2)N(C)C)cc1 (stereo not drawn) | 0 | x | x | 119 | 31* | 108
Cc1ccc(S(=O)(=O)NCC(=O)NCCc2c[nH]c3ccccc23)cc1C | 0 | x | x | 113 | 15 | 103
Cc1ccc(NC2Sc3ccccc3NC2=O)cc1Cl (stereo not drawn) | 0 | x | x | 95 | -3 | 95
Cc1nc(N2CCCCC2)c(C#N)c(C)c1[N+](=O)[O-] | 0 | 4 | 1 | 170* | -48 | 89
O=C(Nc1c2c(nn1-c1cccc(Cl)c1)CS(=O)(=O)C2)c1ccco1 | 0 | x | x | 42*[inhibitor] | -14 | 36*[inhibitor]
CC(=O)NCCOc1nc(N2CCCCC2)nc(N2CCCCC2)n1 | 0 | 0 | 0 | 89 | -7 | 93
CC(=O)OCC(=O)[C@@]12OC3(CCCC3)O[C@@H]1C[C@H]1[C@@H]3CCC4=CC(=O)C=C[C@]4(C)[C@@]3(F)[C@@H](O)C[C@@]12C | 0 | 0 | 1 | -3.0* | 3 | 85
SMILES | Efflux pump inh | ABCG2 block | ABCB1 inh | MEKK2wt PB1 HTS | MEKK2 mut-MEK5 | MEKK3 PB1 HTS
O=c1cc(-c2ccco2)nc(SCc2cccc(Cl)c2)[nH]1 | 0 | x | x | -8.0* | -4 | 99
CCCC(CCC(=O)Nc1ccc(C(=O)OCC)cc1)C(=O)O (stereo not drawn) | 0 | 21 | 1 | 105 | 1 | 102
CN(C1CCCCC1)S(=O)(=O)c1ccc(-c2ccccn2)s1 | 0 | x | x | 98 | -5 | 100
CCN(CC)c1ccc(/C=C/c2nc3ccccc3s2)cc1 | 1.0* | 4 | 2 | 81 | 2 | 98
O=C(c1ccccc1)C1C(c2ccccc2)C1[N+](=O)[O-] (stereo not drawn) | 0 | x | x | 109 | 7 | 110
C#CCOCCOCCOCCNc1nc(N2CCN(C(=O)[C@H](Cc3cc4ccccc4[nH]3)n3cc([C@@H](N)Cc4ccc(O)cc4)nn3)CC2)nc(N2CCN(C(=O)[C@H](Cc3cc4ccccc4[nH]3)n3cc([C@@H](N)CC(C)C)nn3)CC2)n1 | x | x | x | 201* | 54* | 98
CC(C)(C)OC(=O)N1CCC[C@H]1C(=O)NCc1ccc(Cl)cc1Cl | 0 | 2 | 1 | 103 | 2 | 104
COc1ccc(NC(=S)NCCCN2CCCC2)cc1 | 0 | -1 | 0 | 97 | -1 | 98
CCCCN1C(=O)NC(c2ccc(OC)cc2)C(C(=O)OCc2ccccc2)=C1C (stereo not drawn) | 0 | x | x | 87 | -7 | 99
NS(=O)(=O)c1ccc(CCNC(=O)c2ccc3ccccc3n2)cc1 | 0 | 4 | 1 | -3.0* | 5 | 99
Cc1cccc(NC(=O)CSCC(=O)NCc2ccco2)c1 | 0 | x | x | 107 | 10 | 105
O=C(O)c1cccnc1C(=O)O | 0 | x | x | x | x | x
COCC(=O)Nc1ccc(C(=O)Nc2ccccc2Cl)cc1 | 0 | 1 | 0 | 98 | -2 | 102
CCOc1ccc(NCc2cccn2-c2nnc(N3CCC(C(=O)NCCCN4CCCCC4CC)CC3)s2)cc1 (stereo not drawn) | 0 | x | x | 133 | 24* | 104
CCC1=Nc2cc(C(=O)NCCN3CCCC3)ccc2Sc2ccccc21 | 0 | x | x | 135* | 16 | 101
CSc1ncccc1C(=O)OCc1ccc([N+](=O)[O-])cc1 | 0 | 19 | 1 | 98 | -1 | 98
CC(C)C(=O)NC(NC(=O)C(C)C)c1ccc([N+](=O)[O-])cc1 | 0 | 13 | 3 | -1.0* | 3 | 100
C=C(C)CC(NCCc1ccccc1)c1ccco1 (stereo not drawn) | x | 1 | 0 | 164* | -15 | 98
CCC1=C[C@H]2CN(C1)Cc1c([nH]c3ccccc13)[C@@](C(=O)OC)(c1cc3c(cc1OC)N(C)[C@H]1[C@@](O)(C(=O)OC)[C@H](OC(C)=O)[C@]4(CC)C=CCN5CC[C@]31[C@@H]54)C2 | x | x | x | 183* | 32* | 111
O=[N+]([O-])c1ccc(-c2ccc(/C=N/Nc3nc(NCc4ccccc4)nc(N4CCOCC4)n3)o2)cc1 | 0 | 2 | 0 | 14* | 5 | 99
CS(=O)(=O)Nc1cccc(C2=NN(S(C)(=O)=O)C(c3ccccc3)C2)c1 (stereo not drawn) | 0 | 2 | 2 | 23* | 37 | 104

Screens: PubChem BioAssay, NMMLSC
